Screening results (PubChem)
Rows were chosen to be rich in hits. Some 2.4% of all compounds tested hit in one or more screens of this group.
CendR NRP1 mod = modulators of CendR peptide binding to NRP-1, primary screen, biochemical, fluorescence polarization, uHTS; FAM-RPARPAR peptide binding to NRP-1; inhibition, % at 25 µM; actives 0.85% (n = 360,000);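 active means inhibition or corrected inhibition above about 18%, plus a signal ratio from 0.5 to 1.5, limit read from the data, passing the limit was not always enough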
Myeloid diff MLP = induction of myeloid progenitor differentiation, primary screen, cell-based, flow cytometry, MLPCN library; ER-HoxA9 myeloid progenitors, lysozyme-GFP differentiation; actives 1% (n = 360,000); AID 624256, 2012; calls only at 10 µM;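 active means normalized GFP-positive differentiation at or above the plate's own cutoff, the solvent-only control mean plus 3 SD; inconclusive means no clear call, values can overlap the other calls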;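 further: cells exposed to compound for four days before flow analysis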
DAGLB inhibitor = DAGLB lipase inhibitors, primary screen, biochemical, fluorescence, HTS. HEK293T DAGLB membrane lysate, EnzChek fluorogenic substrate. actives 0.059% (n = 340,000). Diacylglycerol lipase-beta (Homo sapiens), Q8NCG7. inhibition, % at 5.17 µM. AID 504411, 2011; in the data active means inhibition above about 34%;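 further: 0% = enzyme with vehicle and 100% = wells lacking enzyme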
beta cell repl = inducers of MIN6 beta-cell proliferation, primary screen, ATP luminescence, uHTS; MIN6 cells proliferation, ATPlite luminescence, 48 h; cells starved in 0.2% serum; 100% = growth in 10% serum; proliferation, % at 10 µM; actives 0.29% (n = 330,000);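 active means compounds whose signal lies at least 3.5 SD above the mean of all wells on their plate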;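 further: 0% = DMSO-treated cells in low-serum medium and 100% = 10% serum control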
MT1-MMP act inh = blockers of MT1-MMP proenzyme processing, primary screen, HT1080 RFP-PRO-GFP cells, GFP/RFP fluorescence. AID 651647, 2012. GFP/RFP ratio change, % at 20 µM. GFP/RFP ratio fluorescence, overnight; percent of plate control window, DMSO zero. actives 0.061% (n = 360,000);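 active means GFP/RFP ratio change of at least 30% with cell ATP level not reduced by more than half and red fluorescence within 50% of control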
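Assay system: HT1080 cells carrying an RFP-PRO-GFP reporter | Dosing: Single dose of 20 µM compound, 1% DMSO final | Incubation: Cells overnight before dosing, compound overnight, 37 °C, 5% CO2 | Evaluation: GFP/RFP fluorescence ratio | Control set: DMSO and RFP-L50D-GFP cell wells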
SENP1 inh = human SENP1 catalytic domain inhibitors, primary screen, biochemical, FRET, uHTS; recombinant SENP1 catalytic domain, CyPet-SUMO1-YPet FRET cleavage; inhibition, % at 10 µM; AID 624204, 2012; Sentrin-specific protease 1 (Homo sapiens), Q9P0U3; actives 0.21% (n = 360,000);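 active means inhibition at least 30% at 10 µM, raw YFP signal under a set limit, fluorescence ratio 0.5 to 1.5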;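 further: 0% = enzyme with DMSO and 100% = no enzyme wells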
Target sequence (Q9P0U3 419-644 limits assumed): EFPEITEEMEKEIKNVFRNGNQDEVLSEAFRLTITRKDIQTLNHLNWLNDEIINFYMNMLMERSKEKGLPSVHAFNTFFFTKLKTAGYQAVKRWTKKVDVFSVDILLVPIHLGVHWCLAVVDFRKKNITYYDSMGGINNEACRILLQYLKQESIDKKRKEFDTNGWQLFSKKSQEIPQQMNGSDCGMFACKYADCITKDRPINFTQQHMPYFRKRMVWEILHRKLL
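Test system: recombinant human SENP1 catalytic domain, His6-tagged / Medium: pH 8 Tris buffer with EDTA, NaCl, BME, BSA, NP40, catalase / Also added: SUMO1 FRET substrate flanked by Cypet and Ypet, 25 nM / Times: 50 min reaction at room temperature / Signal: FRET, CFP and YFP emission / Control set: no-enzyme low control and enzyme-plus-DMSO high control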
SENP1 conf = human SENP1 catalytic domain inhibitors, confirmation, biochemical, FRET endpoint, single concentration. shares compounds with SENP1 inh. recombinant SENP1, CyPet-SUMO1-YPet FRET cleavage. inhibition, % at 10 µM. actives 34% (n = 520); in the data active means inhibition mostly above about 35%, no sharp cut-off; inactive means mostly below about 32%;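 further: 0% = enzyme with DMSO and 100% = no enzyme control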
SENP1 kinetic = human SENP1 catalytic domain inhibitors, confirmation, biochemical, kinetic FRET, single concentration | shares compounds with SENP1 inh | recombinant SENP1, CyPet-SUMO1-YPet FRET kinetic cleavage | inhibition, % at 10 µM | actives 26% (n = 520) | AID 651690, 2012; in the data active means inhibition mostly above about 32%, no sharp cut-off; inactive means mostly below about 29%;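 further: 0% = DMSO with enzyme and 100% = no enzyme substrate only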
Numbers without * were called inactive; i = inactive; u = inconclusive; x = not tested or not shown; + = active, no number.

SMILES | CendR NRP1 mod | Myeloid diff MLP | DAGLB inhibitor | beta cell repl | MT1-MMP act inh | SENP1 inh | SENP1 conf | SENP1 kinetic
CC(=O)C1=CCC(c2ccco2)N(S(=O)(=O)c2ccc(C)cc2)C1 (stereo unspecified) | -10.5 | i | x | x | 4.0 | 0.5 | x | x
COc1cccc(C(=O)NNC(=O)c2ccccc2)c1 | 0.6 | i | 1.4 | 3.4 | -0.7 | -0.4 | x | x
COc1cccc2cc(C(C)N(CCCN3CCOCC3)C(=S)Nc3c(C)cccc3C)oc12 (stereo unspecified) | -6.3 | i | -2.3 | 1.1 | 0.3 | 5.6 | x | x
CCCN(CCC)CCCNC(=O)c1cc2cc3ccc(Cl)cc3nc2o1 | -16.5 | i | -0.1 | -5.2 | 6.3 | 1.7 | x | x
COc1ccc(NC2=Nc3cccc4cccc2c34)cc1 | -110.4 | i | 4.7 | -0.2 | -10.5 | 77.4* | 57.4* | 29.1
C[C@@H]1CC2=C(C(=O)OC(C)(C)O2)[C@H](c2ccc(F)cc2)O1 | 2.7 | i | x | x | -1.1 | 0.4 | x | x
COc1cc(/C=C/CNC[C@H]2O[C@@H](n3ccc(=O)[nH]c3=O)[C@H](O)[C@@H]2O)ccc1O | -5.7 | i | -1.4 | x | 5.0 | -0.7 | x | x
CCOc1ccccc1NC(=O)c1cc(C(=O)c2cc(OC)ccc2O)coc1=N | -78.5 | i | -3.1 | 0.8 | -28.3 | 45.5* | 16.1 | 16.1
COC(=O)C1CC(O)CN1C(=O)Nc1ccccc1 (stereo unspecified) | -1.9 | i | 0.2 | -1.9 | 0.3 | 30.3* | 10.6 | 4.8
COC(=O)c1ccc(N/N=C/c2cc([N+](=O)[O-])cc(OC)c2O)cc1 | -8.6 | i | 5.8 | -2.4 | 6.7 | 48.6* | 5.1 | -1.1
Cn1c(=O)c2c(ncn2Cc2ccc(Cl)cc2)n(C)c1=O | 7.8 | i | -2.3 | 6.1 | -0.3 | 2.5 | x | x
O=C(NNc1nc2c(F)cccc2s1)c1cc(=O)c2ccccc2o1 | -36.8 | i | 16.8 | -2.0 | 0.2 | 32.7* | 65.8* | 56.8*
Cc1ccc(CNC(=O)CC(C)S(=O)(=O)c2ccc3c(c2)NC(=O)CS3)o1 (stereo unspecified) | -68.6 | u | -5.5 | 0.1 | -13.4 | 36.4* | 17.8 | 23.7*
CCOC(=O)c1sc2cc([N+](=O)[O-])cc(SCCO)c2c1N | -4.3 | i | 28.4 | -0.8 | -21.2 | 50.1* | 20.3 | 12.2
CSc1ncc(CNc2cc([N+](=O)[O-])ccc2C)c(N)n1 | 2.0 | i | 0.8 | 1.1 | 9.7 | 37.4* | 2.5 | 8.8
CN(C)NC(=S)Nc1ccc2nc(-c3ccccn3)c(-c3ccccn3)nc2c1 | 16.8 | i | -1.5 | -2.7 | -8.9 | 59.0* | 37.8* | 30.6
COc1ccc(S(=O)(=O)N2CCCC(C(=O)NCC3CCCO3)C2)cc1C (stereo unspecified) | 15.8 | i | 2.0 | 4.4 | -1.7 | 1.9 | x | x
Cc1ccccc1NC(=O)c1c(C)[nH]c(=S)c(C#N)c1-c1ccc(Cl)cc1 | 4.1 | i | x | -2.9 | -16.2 | 50.2* | 5.0 | 8.2
COc1cc(/C=C/c2ccc3c([N+](=O)[O-])cccc3n2)ccc1OCC(=O)O | -13.0 | i | 4.9 | -3.3 | -3.4 | 53.9* | 25.6 | 18.8
CCn1c(CC(=O)Nc2ccccc2F)nnc1SCC(=O)Nc1nncs1 | 15.2 | i | -2.5 | -2.9 | -2.6 | 0.3 | x | x
COc1ccc(Nc2nnc(SCc3cc(=O)n4ccsc4n3)s2)cc1 | -8.2 | i | 1.8 | 1.3 | -21.0 | 31.3* | 36.8* | 31.6
[O-]/C(=C(\C(=S)NCc1ccccc1)[n+]1ccccc1)c1ccc(Cl)cc1 | -25.1 | i | x | -2.1 | 0.6 | -14.4 | x | x
CC(C)Oc1cccc(C(=O)NC(=S)Nc2ccc3c4c(cccc24)CC3)c1 | -27.4 | + | -18.8 | -2.8 | -27.6 | 36.8* | 5.7 | 2.0
Cc1cc(C)c2c(c1)/C(=N\N=c1\sc3ccccc3n1C)C(=O)N2 | -37.6 | + | 5.5 | -5.9 | -6.2 | 36.7* | 1.9 | 4.3
CN(C)CCNc1cccc2sc3ccc(O)cc3c(=O)c12 | -52.8 | u | x | x | 0.8 | 48.6* | 57.3* | 26.3
SMILES | CendR NRP1 mod | Myeloid diff MLP | DAGLB inhibitor | beta cell repl | MT1-MMP act inh | SENP1 inh | SENP1 conf | SENP1 kinetic
CCOC(=O)C1=C(COC(=O)c2ccc3ccccc3c2O)NC(=O)NC1C (stereo unspecified) | 72.5 | i | -3.1 | 3.5 | -22.8 | 38.1* | 1.8 | -1.0
Cc1ccc(S(=O)(=O)N2C[C@H]3C(=O)C[C@@H](c4ccccc4)N(S(=O)(=O)c4cccc(C)c4)[C@H]3C[C@H]2c2ccccc2)cc1 | 11.0 | i | x | x | -2.3 | -1.4 | x | x
Cc1nc(-c2ccc(F)cc2)c(CC(=O)N2CCN(S(=O)(=O)c3cccc([N+](=O)[O-])c3)CC2)s1 | -58.7 | + | 0.3 | -3.8 | -10.7 | 35.0* | 10.3 | 2.5
CCC1Oc2ccccc2N(CC(=O)NCC2CCCO2)C1=O (stereo unspecified) | -5.9 | i | -2.7 | 0.3 | 1.3 | 0.9 | x | x
O=C(c1cc2cc(F)ccc2[nH]1)N1CCC(Cc2ccccc2)CC1 | 2.6 | i | -6.4 | -5.0 | -0.1 | -2.6 | x | x
CCN(CC)CCNc1cccc2sc3ccccc3c(=O)c12 | -17.3 | u | 0.9 | x | -8.6 | 32.5* | 38.5* | 25.9
Cc1cc(Oc2ccc(=O)n(C)n2)nc(SCC(N)=O)n1 | 19.1 | i | -1.5 | 4.5 | -2.9 | 38.0* | -2.4 | -3.7
CC(=O)c1c(C)[nH]c(C(=O)CSc2nc3ccccc3c(=O)n2CCCN2CCOCC2)c1C | -3.7 | i | 1.9 | -1.8 | -1.6 | 1.7 | x | x
COC12CC(=O)C(C(C)=O)=C(O)C1(C)c1c(O)c(C)c(O)c(C(C)=O)c1O2 (stereo unspecified) | -163.3 | i | x | x | 2.8 | 32.5* | 32.5 | 18.4
Cc1ccc(S(=O)(=O)N2CCCC(C(=O)NC3=NCCS3)C2)cc1 (stereo unspecified) | 4.8 | i | -1.2 | -1.1 | -1.1 | 3.6 | x | x
O=S(=O)(N/N=C/c1ccc(N2CCOCC2)cc1)c1ccccc1 | -19.0 | i | 0.5 | -1.1 | -0.5 | 37.2* | 32.3 | 24.6
COc1ccc(NC(=O)CC#N)cc1OC | -0.7 | i | -2.8 | 1.9 | -2.3 | 52.7* | -4.2 | 0.6
